pIC50: −log10 of the molar value.
molecular target: Proto-oncogene tyrosine-protein kinase Src (Homo sapiens, UniProt P12931); test: Inhibition of SRC; conditions: not given
Sequence (P12931 2-536 limits assumed): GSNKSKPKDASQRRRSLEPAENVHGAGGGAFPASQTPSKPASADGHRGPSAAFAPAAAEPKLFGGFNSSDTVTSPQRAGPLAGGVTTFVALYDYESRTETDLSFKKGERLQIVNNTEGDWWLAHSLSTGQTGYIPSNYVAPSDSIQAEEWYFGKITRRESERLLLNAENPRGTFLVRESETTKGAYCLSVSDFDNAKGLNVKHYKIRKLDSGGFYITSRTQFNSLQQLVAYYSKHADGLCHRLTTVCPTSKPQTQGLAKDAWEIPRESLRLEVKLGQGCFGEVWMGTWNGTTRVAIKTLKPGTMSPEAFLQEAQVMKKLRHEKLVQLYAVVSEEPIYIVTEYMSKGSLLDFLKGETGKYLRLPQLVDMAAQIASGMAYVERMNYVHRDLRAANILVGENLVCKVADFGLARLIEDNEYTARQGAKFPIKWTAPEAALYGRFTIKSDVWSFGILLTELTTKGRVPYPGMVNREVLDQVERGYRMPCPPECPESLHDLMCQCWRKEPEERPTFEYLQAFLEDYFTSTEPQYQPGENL

Row | SMILES | pIC50
1 | COc1cc(/C=C2\SC(=N)NC2=O)ccc1OCCCOc1cc(C)cc(C)c1 | 5.00

molecular target: T1, Insulin receptor (Homo sapiens, UniProt P06213); conditions: not given
T1 sequence (P06213 28-758 limits assumed): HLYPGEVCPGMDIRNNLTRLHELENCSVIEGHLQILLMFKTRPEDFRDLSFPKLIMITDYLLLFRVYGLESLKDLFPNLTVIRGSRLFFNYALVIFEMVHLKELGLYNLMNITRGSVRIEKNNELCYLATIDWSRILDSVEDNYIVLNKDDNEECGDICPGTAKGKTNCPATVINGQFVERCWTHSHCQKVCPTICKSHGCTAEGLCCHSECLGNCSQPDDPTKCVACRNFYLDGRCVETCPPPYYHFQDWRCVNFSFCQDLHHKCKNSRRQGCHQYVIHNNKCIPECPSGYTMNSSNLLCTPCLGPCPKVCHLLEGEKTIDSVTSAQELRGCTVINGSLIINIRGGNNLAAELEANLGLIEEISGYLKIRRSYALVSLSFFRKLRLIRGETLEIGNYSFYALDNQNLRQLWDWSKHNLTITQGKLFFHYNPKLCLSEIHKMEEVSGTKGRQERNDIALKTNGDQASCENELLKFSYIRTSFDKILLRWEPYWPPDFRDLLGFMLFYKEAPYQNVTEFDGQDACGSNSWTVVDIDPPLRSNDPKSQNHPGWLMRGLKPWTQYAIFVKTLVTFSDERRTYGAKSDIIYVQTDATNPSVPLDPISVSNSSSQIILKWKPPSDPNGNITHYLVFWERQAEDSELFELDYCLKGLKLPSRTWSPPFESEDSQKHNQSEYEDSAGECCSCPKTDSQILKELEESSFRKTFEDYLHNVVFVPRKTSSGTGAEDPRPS
T1 sequence (P06213 763-1382 limits assumed): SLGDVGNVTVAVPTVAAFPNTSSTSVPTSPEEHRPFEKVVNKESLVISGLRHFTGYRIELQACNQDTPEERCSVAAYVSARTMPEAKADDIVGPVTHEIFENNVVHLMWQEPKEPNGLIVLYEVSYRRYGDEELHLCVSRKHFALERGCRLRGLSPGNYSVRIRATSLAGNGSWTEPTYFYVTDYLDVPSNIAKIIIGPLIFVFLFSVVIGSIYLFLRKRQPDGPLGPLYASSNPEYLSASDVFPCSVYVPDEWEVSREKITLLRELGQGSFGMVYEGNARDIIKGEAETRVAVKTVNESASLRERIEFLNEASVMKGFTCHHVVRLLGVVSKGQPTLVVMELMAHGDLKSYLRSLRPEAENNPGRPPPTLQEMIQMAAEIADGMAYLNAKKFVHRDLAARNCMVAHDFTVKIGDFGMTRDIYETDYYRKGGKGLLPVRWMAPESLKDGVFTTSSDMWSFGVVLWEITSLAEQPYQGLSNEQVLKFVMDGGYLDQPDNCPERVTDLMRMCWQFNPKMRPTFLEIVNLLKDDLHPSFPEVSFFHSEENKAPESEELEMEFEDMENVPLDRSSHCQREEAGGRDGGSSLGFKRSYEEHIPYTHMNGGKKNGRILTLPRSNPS

Row | SMILES | pIC50
2 | COc1cc(/C=C2\SC(=N)NC2=O)ccc1OCCCOc1cc(C)cc(C)c1 | 4.33

molecular target: Fibroblast growth factor receptor 1 (Homo sapiens, UniProt P11362); test: Inhibition of FGFR1; conditions: not given
Sequence (P11362 whole entry): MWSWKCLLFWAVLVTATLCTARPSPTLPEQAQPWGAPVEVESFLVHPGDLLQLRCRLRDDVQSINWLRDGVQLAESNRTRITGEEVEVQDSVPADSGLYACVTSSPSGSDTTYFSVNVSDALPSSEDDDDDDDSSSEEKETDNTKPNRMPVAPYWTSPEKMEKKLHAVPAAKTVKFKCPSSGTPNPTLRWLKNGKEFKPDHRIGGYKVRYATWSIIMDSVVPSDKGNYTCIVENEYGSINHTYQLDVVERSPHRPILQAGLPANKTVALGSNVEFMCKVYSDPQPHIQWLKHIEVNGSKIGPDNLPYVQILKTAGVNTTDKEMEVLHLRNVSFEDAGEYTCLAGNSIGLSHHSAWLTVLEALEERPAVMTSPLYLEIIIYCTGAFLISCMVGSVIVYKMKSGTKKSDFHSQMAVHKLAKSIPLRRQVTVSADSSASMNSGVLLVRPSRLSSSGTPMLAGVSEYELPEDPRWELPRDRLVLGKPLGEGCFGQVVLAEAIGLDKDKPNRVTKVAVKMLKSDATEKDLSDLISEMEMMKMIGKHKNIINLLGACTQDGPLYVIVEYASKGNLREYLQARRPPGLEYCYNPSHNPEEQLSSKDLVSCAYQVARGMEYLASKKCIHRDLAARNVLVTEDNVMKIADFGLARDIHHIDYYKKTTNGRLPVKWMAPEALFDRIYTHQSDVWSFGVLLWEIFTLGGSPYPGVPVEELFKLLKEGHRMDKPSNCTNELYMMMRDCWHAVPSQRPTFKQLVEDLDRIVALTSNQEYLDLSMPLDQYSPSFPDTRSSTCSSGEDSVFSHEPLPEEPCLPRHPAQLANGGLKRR

Row | SMILES | IC50
3 | COc1cc(/C=C2\NC(=S)NC2=O)ccc1OCCCOc1ccc(Cl)cc1 | Not Active
4 | O=c1[nH]c2ccc(NCc3cccc(OCc4ccccc4)c3)cc2[nH]1 | Not Active
5 | Cc1ccc2[nH]c(=O)c3cc(C(=O)N4CCN(c5ccccn5)CC4)sc3c2c1 | Not Active
6 | CCOC(=O)CNc1ccccc1-c1nc2ccccc2[nH]c1=O | Not Active
7 | CC(CCc1ccccc1)NC(=O)COC(=O)CC1Sc2ccccc2NC1=O (stereo not given) | Not Active
8 | C=C1c2ccccc2NC(=O)N1c1cccc(Cl)c1 | Not Active
9 | O=C1C(Nc2ccccc2)=CC(c2cccc([N+](=O)[O-])c2)N1c1ccccc1 (stereo not given) | Not Active
10 | Cc1ccc2[nH]c(=O)c(-c3nc4ccc(Cl)cn4c3NCC3CCCO3)cc2c1 (stereo not given) | Not Active
11 | O=C(NCc1n[nH]c(=O)c2ccccc12)c1ccc(Br)o1 | Not Active
12 | COc1ccc2cc(-c3nc4cccc(C)n4c3NC3CCCC3)c(=O)[nH]c2c1 | Not Active
13 | COc1ccc2cc(C3(C)NC(=O)N(Cc4ccc(F)cc4Cl)C3=O)ccc2c1 (stereo not given) | Not Active
14 | CC(C)C(=O)Nc1nc2c(c3c1c(=O)oc1ccccc13)CCCC2 | Not Active
15 | COc1cc(/C=C2\NC(=S)NC2=O)ccc1OCCCOc1cccc(Cl)c1 | Not Active
16 | COc1cc(/C=C2\NC(=S)NC2=O)ccc1OCCCOc1ccccc1Cl | Not Active
17 | O=C(CC1NC(=O)c2ccccc21)NCc1ccco1 (stereo not given) | Not Active
18 | Cc1ccc(C2(C)NC(=O)N(Cc3ccc(F)cc3)C2=O)cc1 (stereo not given) | Not Active
19 | C/C(=N\CC1CCCO1)C1C(=O)NC(=O)N(c2ccc(C)cc2)C1=O (stereo not given) | Not Active
20 | COc1cccc(-c2nc(=O)c3c4c(sc3[nH]2)CC(C)CC4)c1 (stereo not given) | Not Active
21 | COc1ccc(-c2nc(=O)c3c4c(sc3[nH]2)CC(C)CC4)cc1OC (stereo not given) | Not Active
22 | O=C(CSc1nc2c(c(=O)[nH]1)C1CCCCC1S2)NCc1ccco1 (stereo not given) | Not Active
23 | CC(=O)Nc1nc(-c2ccc(C(C)(C)C)cc2)nc2c1c(=O)oc1ccccc12 | Not Active
24 | COc1cc(C2C=C(Nc3ccccc3)C(=O)N2c2ccccc2)ccc1O (stereo not given) | Not Active
25 | COc1ccc(-c2nc(NC(C)=O)c3c(=O)oc4ccc(Cl)cc4c3n2)cc1 | Not Active
26 | CCc1ccc(OCCCOc2ccc(/C=C3\SC(=O)NC3=O)cc2)cc1 | Not Active
27 | CC(=O)Nc1nc(-c2ccc(Cl)c(Cl)c2)nc2c1c(=O)oc1ccccc12 | Not Active
28 | COc1cc(/C=C2\NC(=S)NC2=O)ccc1OCCCOc1cccc(C)c1 | Not Active
29 | COc1cc(/C=C2\NC(=S)NC2=O)ccc1OCCCOc1cc(C)cc(C)c1 | Not Active
30 | COc1cc(-c2nc(=O)c3c([nH]2)sc2cc(C(F)(F)F)ccc23)ccc1OCC(=O)O | Not Active
31 | Cc1ccc(SCCNC(=O)COC(=O)Cc2n[nH]c(=O)c3ccccc23)cc1 | Not Active

same assay, conditions: read-out: IC50

Row | SMILES | pIC50
32 | COc1cc(-c2nc3sc4cc(C)ccc4c3c(=O)[nH]2)ccc1OCC(=O)O | 5.40
33 | COc1cc(/C=C2\SC(=N)NC2=O)ccc1OCCCOc1cc(C)cc(C)c1 | 4.64
34 | CCOc1cc(/C=C2\NC(=S)NC2=O)ccc1OCCCOc1cc(C)cc(C)c1 | 3.60
35 | COc1cc(-c2nc3sc4c(c3c(=O)[nH]2)CCC(C)C4)ccc1OCC(=O)O (stereo not given) | 4.30
36 | COCc1cc(/C=C2\NC(=S)NC2=O)ccc1OCCCOc1cc(C)cc(C)c1 | 2.48
37 | CCc1ccc2c(c1)sc1[nH]c(-c3ccc(OCC(=O)O)c(OC)c3)nc(=O)c12 | 5.26

molecular target: T1, Insulin receptor; conditions: not given; remark: another data set of the same source

Row | SMILES | IC50
38 | COc1cc(-c2nc(=O)c3c([nH]2)sc2ccc(C)cc23)ccc1OCC(=O)O | Not Active

molecular target: Epidermal growth factor receptor (Homo sapiens, UniProt P00533); test: Inhibition of EGFR; conditions: not given
Summary of the method: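 Commercially sourced EGFR enzyme was tested in an AlphaScreen format. Kinase, biotinylated peptide, ATP and inhibitor were combined across 10 wells, typically 0.01 µM to 250 µM inhibitor. Phosphorylation ran for 30 min and was stopped with EDTA. Phosphopeptide was detected with anti-phosphotyrosine acceptor beads and streptavidin donor beads.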

Epidermal growth factor receptor, sequence (P00533 whole entry): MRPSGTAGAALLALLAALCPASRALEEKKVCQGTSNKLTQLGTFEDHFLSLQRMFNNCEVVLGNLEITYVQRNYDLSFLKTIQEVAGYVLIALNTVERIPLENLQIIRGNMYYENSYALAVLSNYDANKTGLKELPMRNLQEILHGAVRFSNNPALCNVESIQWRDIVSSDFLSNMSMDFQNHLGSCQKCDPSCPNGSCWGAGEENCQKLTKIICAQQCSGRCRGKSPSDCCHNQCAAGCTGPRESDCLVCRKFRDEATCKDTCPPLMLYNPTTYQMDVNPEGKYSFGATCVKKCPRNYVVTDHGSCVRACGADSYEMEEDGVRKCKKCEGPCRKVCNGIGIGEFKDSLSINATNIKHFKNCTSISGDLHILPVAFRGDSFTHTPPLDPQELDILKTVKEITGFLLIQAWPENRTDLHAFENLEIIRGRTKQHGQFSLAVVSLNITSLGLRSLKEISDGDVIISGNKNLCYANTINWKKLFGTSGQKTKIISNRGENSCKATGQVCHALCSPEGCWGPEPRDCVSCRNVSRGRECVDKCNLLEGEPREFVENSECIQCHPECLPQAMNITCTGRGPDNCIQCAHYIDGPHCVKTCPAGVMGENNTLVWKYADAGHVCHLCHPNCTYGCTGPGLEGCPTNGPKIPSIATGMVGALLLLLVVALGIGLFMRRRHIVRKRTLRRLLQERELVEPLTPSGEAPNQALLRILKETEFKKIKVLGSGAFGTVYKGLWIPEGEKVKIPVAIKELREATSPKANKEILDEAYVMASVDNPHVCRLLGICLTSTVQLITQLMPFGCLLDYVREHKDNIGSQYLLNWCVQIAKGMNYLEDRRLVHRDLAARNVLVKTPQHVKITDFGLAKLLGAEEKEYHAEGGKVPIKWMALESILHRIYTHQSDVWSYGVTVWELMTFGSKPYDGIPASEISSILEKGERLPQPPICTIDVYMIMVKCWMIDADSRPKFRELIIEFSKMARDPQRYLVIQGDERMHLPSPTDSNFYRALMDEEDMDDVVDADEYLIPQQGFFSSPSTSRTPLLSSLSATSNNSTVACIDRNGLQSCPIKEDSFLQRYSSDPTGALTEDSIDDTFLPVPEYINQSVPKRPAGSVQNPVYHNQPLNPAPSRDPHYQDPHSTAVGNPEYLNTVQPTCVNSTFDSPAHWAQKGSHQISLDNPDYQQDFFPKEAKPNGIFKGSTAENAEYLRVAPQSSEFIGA

Row | SMILES | pIC50
39 | COc1cc(/C=C2\SC(=N)NC2=O)ccc1OCCCOc1cc(C)cc(C)c1 | 4.25
40 | COc1cc(-c2nc(=O)c3c([nH]2)sc2ccc(C)cc23)ccc1OCC(=O)O | 5.62

From ChEMBL document CHEMBL1156931, “Discovery of novel fibroblast growth factor receptor 1 kinase inhibitors by structure-based virtual screening” (J Med Chem, 2010)
